According to ChEMBL document CHEMBL4818996, “N-substituted benzimidazole acrylonitriles as in vitro tubulin polymerization inhibitors: Synthesis, biological activity and computational analysis” (Eur J Med Chem, 2021):
Calls of active or inactive are those of the source. The calls are words filed in the database; no cut-off is given here.

Tests used:
TERT-RPE1 = assay: cells; format: ADME, cell-based; details: Homo sapiens, RPE-1, 72 h
CAPAN-1 = assay: cells; format: functional, cell-based; details: Homo sapiens, CAPAN-1, 72 h
HCT-116 = assay: Antiproliferative activity against human HCT-116 cells assessed as inhibition of cell proliferation measured after 72 hrs by real time imaging analysis; format: functional, cell-based; details: HCT-116, 72 h
In short: (§1)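 Adherent cells seeded at 500–1500 per well and incubated overnight, then treated at seven concentrations from 100 to 6.4 x 10^-3 µM. Kept at 37°C for 72 h with real-time imaging every 3 h (one field per well, 10x). Growth quantified as percent confluence; IC50 calculated from area under the curve.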

NCI-H460 = assay: Antiproliferative activity against human NCI-H460 cells assessed as inhibition of cell proliferation measured after 72 hrs by real time imaging analysis; format: functional, cell-based; details: NCI-H460, 72 h
In short: as §1

[1] = Antiproliferative activity against human DND41 cells assessed as inhibition of cell proliferation measured after 72 hrs by real time imaging analysis; format: functional, cell-based; details: DND41, 72 h
In short: (§2)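 Suspension cells seeded at 2500–5500 per well into wells already holding compound, seven concentrations from 100 to 6.4 x 10^-3 µM. Incubated at 37°C for 72 h with imaging every 3 h (one field per well, 10x). Growth taken as percent confluence; IC50 derived from area under the curve.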

HL-60 = assay: cells; format: functional, cell-based; details: Homo sapiens, HL-60, 72 h
K562 = assay: Antiproliferative activity against human K562 cells assessed as inhibition of cell proliferation measured after 72 hrs by real time imaging analysis; format: functional, cell-based; details: K562, 72 h
In short: as §2

MM1.S = assay: cells; format: functional, cell-based; details: Homo sapiens, 72 h
Z-138 = assay: cells; format: functional, cell-based; details: Homo sapiens, Z-138, 72 h
cells = format: ADME, cell-based; details: Homo sapiens, PBMC, 72 h
HEp-2 = assay: Inhibition of alpha-tubulin polymerization in human HEp-2 cells assessed as disintegration of microtubule network at 0.3 to 30 uM measured after 3 hrs by DAPI staining based immunoflourescence method relative to vincristine; format: cell-based; details: dose 0.3-30 µM
In short: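 HEp-2 cells seeded at 15000 per well and incubated overnight, then exposed 3 h to compound or DMSO carrier. Fixed in 4% PFA and permeabilised. Stained with mouse anti-alpha-tubulin and Alexa Fluor 488 anti-mouse IgG, with DAPI nuclear counterstain. Imaged by confocal microscopy at 63x water immersion. Vincristine and docetaxel served as references.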

Tubulin (Sus scrofa) = assay: Inhibition of porcine brain tubulin polymerization in presence of GTP at 30 uM measured every 60 secs for 1 hr by multiplate reader method

SMILES | IC50 (TERT-RPE1) | IC50 (CAPAN-1) | IC50 (HCT-116) | IC50 (NCI-H460) | IC50 [1] | IC50 (HL-60) | IC50 (K562) | IC50 (MM1.S) | IC50 (Z-138) | IC50 (cells) | inhibition (HEp-2) | inhibition (Tubulin (Sus scrofa))
N#C/C(=C\c1cnc2ccccc2c1)c1nc2ccccc2n1-c1ccccc1 | 12.2 µM | 10 µM | 12.4 µM | 13.6 µM | 14.1 µM | 15.3 µM | > 100 µM | 62.4 µM | 12.6 µM | – | – | –
Cn1c(/C(C#N)=C/c2ccc(Br)cc2)nc2ccccc21 | 47.3 µM | 20.5 µM | 52.2 µM | 32.1 µM | 41.3 µM | 24.3 µM | 57.6 µM | 95.7 µM | 30.7 µM | – | – | –
CC(C)Cn1c(C(C#N)=Cc2ccc(N(C)C)cc2)nc2ccc(C#N)cc21 | 1.7 µM | 0.2 µM | 0.4 µM | 0.6 µM | 0.3 µM | 0.2 µM | 1.4 µM | 1.3 µM | 0.4 µM | > 76 µM | Active | Active
CC(C)Cn1c(C(C#N)=Cc2ccc([N+](=O)[O-])cc2)nc2ccccc21 | 53.8 µM | 30.3 µM | 50.4 µM | 14.8 µM | 54.6 µM | 33.4 µM | > 100 µM | 72.9 µM | 45.4 µM | – | – | –
Cn1c(/C(C#N)=C/c2c[nH]c3ccccc23)nc2ccccc21 | 27.3 µM | 13.3 µM | 29 µM | 12.1 µM | 14.9 µM | 13.5 µM | 37 µM | 71 µM | 9.9 µM | – | – | –
N#C/C(=C\c1ccc(Br)cc1)c1nc2ccccc2n1-c1ccccc1 | 22.8 µM | 12.9 µM | 16 µM | 12 µM | 12.3 µM | 8.6 µM | 39.3 µM | 35.7 µM | 11 µM | – | – | –
N#C/C(=C\c1c[nH]c2ccccc12)c1nc2ccccc2n1-c1ccccc1 | 12.9 µM | 5.1 µM | 7.1 µM | 5.3 µM | 10.1 µM | 6.7 µM | 13.6 µM | 24.8 µM | 12.1 µM | – | – | –
CC(C)Cn1c(/C(C#N)=C/c2ccccc2)nc2ccccc21 | 44.9 µM | 20.6 µM | 42.4 µM | 26.1 µM | 60 µM | 29.1 µM | 53.4 µM | 66.7 µM | 40.1 µM | – | – | –
CN(C)c1ccc(/C=C(\C#N)c2nc3ccc(C#N)cc3n2C)cc1 | 80.9 µM | 55.9 µM | 68.5 µM | > 100 µM | > 100 µM | 68.1 µM | > 100 µM | > 100 µM | 96.5 µM | – | – | –
N#C/C(=C\c1cccnc1)c1nc2ccccc2n1-c1ccccc1 | 54.4 µM | 44 µM | 50.6 µM | 45.6 µM | 60.5 µM | 31.3 µM | > 100 µM | 59.5 µM | 30.2 µM | – | – | –
Cn1c(/C(C#N)=C/c2ccc[nH]2)nc2ccccc21 | > 100 µM | 84.4 µM | > 100 µM | 67.9 µM | 73.7 µM | > 100 µM | > 100 µM | > 100 µM | > 100 µM | – | – | –
Cn1c(/C(C#N)=C/c2cccnc2)nc2ccccc21 | 60.1 µM | 57.1 µM | 85.1 µM | 59.3 µM | > 100 µM | 58.6 µM | > 100 µM | > 100 µM | > 100 µM | – | – | –
CN[C@@H]1C[C@H]2O[C@@](C)([C@@H]1OC)n1c3ccccc3c3c4c(c5c6ccccc6n2c5c31)C(=O)NC4 [STAUROSPORINE] | – | – | 0.0281 µM | – | 0.016 µM | – | 0.0768 µM | – | – | – | – | –
N#C/C(=C\c1ccc[nH]1)c1nc2ccccc2n1-c1ccccc1 | 32.4 µM | 14.2 µM | 49.4 µM | 27.4 µM | 41.2 µM | 42 µM | > 100 µM | > 100 µM | 67.5 µM | – | – | –
CC(=O)O[C@@]12CO[C@@H]1C[C@H](O)[C@@]1(C)C(=O)[C@H](O)C3=C(C)[C@@H](OC(=O)[C@H](O)[C@@H](NC(=O)OC(C)(C)C)c4ccccc4)C[C@@](O)([C@@H](OC(=O)c4ccccc4)[C@H]21)C3(C)C [DOCETAXEL ANHYDROUS] | 0.0553 µM | 0.0088 µM | 0.0017 µM | 0.0024 µM | 0.0125 µM | 0.0072 µM | 0.0152 µM | 0.0118 µM | 0.0142 µM | – | – | –
Cn1c(/C(C#N)=C/c2cnc3ccccc3c2)nc2ccccc21 | 39.4 µM | 66.9 µM | > 100 µM | 22.4 µM | 49.9 µM | 33 µM | > 100 µM | > 100 µM | 45 µM | – | – | –
CC(C)Cn1c(C(C#N)=Cc2ccc(N(C)C)cc2)nc2ccccc21 | 4.3 µM | 0.3 µM | 0.6 µM | 0.4 µM | 0.2 µM | 0.3 µM | 2.1 µM | 1.5 µM | 0.4 µM | > 98.8 µM | Active | Active
CN(C)c1ccc(/C=C(\C#N)c2nc3ccc(C#N)cc3n2-c2ccccc2)cc1 | 27.8 µM | 3.1 µM | 26.8 µM | 45.7 µM | 55.8 µM | 10.9 µM | > 100 µM | > 100 µM | 17.4 µM | – | – | –
